Experimental data from ChEMBL document CHEMBL3585293, “Design, antiviral and cytostatic properties of isoxazolidine-containing amonafide analogues” (Bioorg Med Chem, 2015).
Activity calls are given as the source filed them. The calls are words filed in the database; no cut-off is given here.

The compounds below were run on Influenza A virus (assay: Antiviral activity against Influenza A virus (A/PR/8/34(H1N1)) infected in MDCK cells assessed as reduction of virus-induced cytopathogenicity). Settings: A/Puerto Rico/8/1934(H1N1).
Assay type: functional, organism-based
How it was run: (§1)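 MDCK cells, grown confluent in 96-well plates, were infected with influenza A/PR/8 (H1N1), A/HK/7/87 (H3N2) or B/HK/5/72 at 100 CCID50 or 20 PFU and exposed to varying compound concentrations. Cytopathic effect was recorded when it reached completion in untreated virus controls. EC50 is the concentration that halves virus-induced cytopathicity.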
`CCOP(=O)(OCC)[C@@H]1C[C@@H](CN2C(=O)c3cccc4cccc(c34)C2=O)ON1C` (relative stereo) was tested, and the Activity was “inactive”.
For `CCOP(=O)(OCC)[C@@H]1C[C@@H](CN2C(=O)c3cccc4cc([N+](=O)[O-])cc(c34)C2=O)ON1C` (relative stereo), the Activity was “inactive”.
With `CCOP(=O)(OCC)[C@@H]1C[C@H](CN2C(=O)c3cccc4cc(N)cc(c34)C2=O)ON1C` (relative stereo) the Activity was “inactive”.

What follows are compounds tested on Vesicular stomatitis virus (assay: Antiviral activity against Vesicular stomatitis virus infected in human HeLa cells assessed as reduction of virus-induced cytopathogenicity). Settings: not given.
Assay type: functional, organism-based
How it was run: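 Confluent Vero (Coxsackie B4) or HeLa (vesicular stomatitis virus) monolayers in 96-well plates were inoculated with 100 CCID50 virus or 20 PFU and incubated with varying compound concentrations. Cytopathicity was scored once complete in untreated infected controls. […] Two separate experiments were run.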
With `CCOP(=O)(OCC)[C@@H]1C[C@@H](CN2C(=O)c3cccc4cccc(c34)C2=O)ON1C` (relative stereo) the Activity was “inactive”.
For `CCOP(=O)(OCC)[C@@H]1C[C@@H](CN2C(=O)c3cccc4cc([N+](=O)[O-])cc(c34)C2=O)ON1C` (relative stereo), the Activity was “inactive”.
`CCOP(=O)(OCC)[C@@H]1C[C@H](CN2C(=O)c3cccc4cc(N)cc(c34)C2=O)ON1C` (relative stereo) was tested, and the Activity was “inactive”.

Each compound was assayed on Sindbis virus (assay: Antiviral activity against Sindbis virus infected in African green monkey Vero cells assessed as reduction of virus-induced cytopathogenicity). Settings: not given.
Assay type: functional, organism-based
How it was run: (§2)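 Confluent monolayers were infected with 100 CCID50 of virus (1 CCID50 infects 50% of cultures) or 20 PFU. The cultures were then incubated with varying test compound concentrations. Cytopathicity was scored once it was complete in untreated infected controls.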
With `CCOP(=O)(OCC)[C@@H]1C[C@@H](CN2C(=O)c3cccc4cccc(c34)C2=O)ON1C` (relative stereo) the Activity was “inactive”.
For `CCOP(=O)(OCC)[C@@H]1C[C@@H](CN2C(=O)c3cccc4cc([N+](=O)[O-])cc(c34)C2=O)ON1C` (relative stereo), the Activity was “inactive”.
With `CCOP(=O)(OCC)[C@@H]1C[C@H](CN2C(=O)c3cccc4cc(N)cc(c34)C2=O)ON1C` (relative stereo) the Activity was “inactive”.

Each compound was assayed on Influenza A virus H3N2 (assay: Antiviral activity against Influenza A virus H3N2 infected in MDCK cells assessed as reduction of virus-induced cytopathogenicity). Settings: not given.
Assay type: functional, organism-based
How it was run: as §1
With `CCOP(=O)(OCC)[C@@H]1C[C@@H](CN2C(=O)c3cccc4cccc(c34)C2=O)ON1C` (relative stereo) the Activity was “inactive”.
For `CCOP(=O)(OCC)[C@@H]1C[C@@H](CN2C(=O)c3cccc4cc([N+](=O)[O-])cc(c34)C2=O)ON1C` (relative stereo), the Activity was “inactive”.
In the case of `CCOP(=O)(OCC)[C@@H]1C[C@H](CN2C(=O)c3cccc4cc(N)cc(c34)C2=O)ON1C` (relative stereo), the Activity was “inactive”.

These compounds were tested on Human respirovirus 3 (assay: Antiviral activity against Parainfluenza virus 3 infected in African green monkey Vero cells assessed as reduction of virus-induced cytopathogenicity). Settings: not given.
Assay type: functional, organism-based
How it was run: as §2
`CCOP(=O)(OCC)[C@@H]1C[C@@H](CN2C(=O)c3cccc4cccc(c34)C2=O)ON1C` (relative stereo) was tested, and the Activity was “inactive”.
With `CCOP(=O)(OCC)[C@@H]1C[C@@H](CN2C(=O)c3cccc4cc([N+](=O)[O-])cc(c34)C2=O)ON1C` (relative stereo) the Activity was “inactive”.
With `CCOP(=O)(OCC)[C@@H]1C[C@H](CN2C(=O)c3cccc4cc(N)cc(c34)C2=O)ON1C` (relative stereo) the Activity was “inactive”.

The compounds below were run on Felid alphaherpesvirus 1 (assay: Antiviral activity against Feline herpesvirus infected in CRFK cells assessed as reduction of virus-induced cytopathogenicity). Settings: not given.
Assay type: functional, organism-based
How it was run: as §2
In the case of `CCOP(=O)(OCC)[C@@H]1C[C@@H](CN2C(=O)c3cccc4cccc(c34)C2=O)ON1C` (relative stereo), the Activity was “inactive”.
For `CCOP(=O)(OCC)[C@@H]1C[C@@H](CN2C(=O)c3cccc4cc([N+](=O)[O-])cc(c34)C2=O)ON1C` (relative stereo), the Activity was “inactive”.
With `CCOP(=O)(OCC)[C@@H]1C[C@H](CN2C(=O)c3cccc4cc(N)cc(c34)C2=O)ON1C` (relative stereo) the Activity was “inactive”.

Each compound was assayed on Reovirus sp. (assay: Antiviral activity against Reovirus infected in African green monkey Vero cells assessed as reduction of virus-induced cytopathogenicity). Settings: not given.
Assay type: functional, organism-based
How it was run: as §2
In the case of `CCOP(=O)(OCC)[C@@H]1C[C@@H](CN2C(=O)c3cccc4cccc(c34)C2=O)ON1C` (relative stereo), the Activity was “inactive”.
For `CCOP(=O)(OCC)[C@@H]1C[C@@H](CN2C(=O)c3cccc4cc([N+](=O)[O-])cc(c34)C2=O)ON1C` (relative stereo), the Activity was “inactive”.
For `CCOP(=O)(OCC)[C@@H]1C[C@H](CN2C(=O)c3cccc4cc(N)cc(c34)C2=O)ON1C` (relative stereo), the Activity was “inactive”.

The compounds below were run on Feline coronavirus (assay: Antiviral activity against Feline coronavirus infected in CRFK cells assessed as reduction of virus-induced cytopathogenicity). Settings: not given.
Assay type: functional, organism-based
How it was run: as §2
With `CCOP(=O)(OCC)[C@@H]1C[C@@H](CN2C(=O)c3cccc4cccc(c34)C2=O)ON1C` (relative stereo) the Activity was “inactive”.
For `CCOP(=O)(OCC)[C@@H]1C[C@@H](CN2C(=O)c3cccc4cc([N+](=O)[O-])cc(c34)C2=O)ON1C` (relative stereo), the Activity was “inactive”.
`CCOP(=O)(OCC)[C@@H]1C[C@H](CN2C(=O)c3cccc4cc(N)cc(c34)C2=O)ON1C` (relative stereo) was tested, and the Activity was “inactive”.

Each compound was assayed on Influenza B virus (assay: Antiviral activity against Influenza B virus (B/HK/5/72) infected in MDCK cells assessed as reduction of virus-induced cytopathogenicity). Settings: B/Hong Kong/05/1972.
Assay type: functional, cell-based
How it was run: as §1
In the case of `CCOP(=O)(OCC)[C@@H]1C[C@@H](CN2C(=O)c3cccc4cccc(c34)C2=O)ON1C` (relative stereo), the Activity was “inactive”.
For `CCOP(=O)(OCC)[C@@H]1C[C@@H](CN2C(=O)c3cccc4cc([N+](=O)[O-])cc(c34)C2=O)ON1C` (relative stereo), the Activity was “inactive”.
In the case of `CCOP(=O)(OCC)[C@@H]1C[C@H](CN2C(=O)c3cccc4cc(N)cc(c34)C2=O)ON1C` (relative stereo), the Activity was “inactive”.

What follows are compounds tested on Human adenovirus 2 (assay: Antiviral activity against Human adenovirus 2 infected in HEL cells assessed as reduction of virus-induced cytopathogenicity). Settings: not given.
Assay type: functional, organism-based
How it was run: as §2
In the case of `CCOP(=O)(OCC)[C@@H]1C[C@@H](CN2C(=O)c3cccc4cccc(c34)C2=O)ON1C` (relative stereo), the Activity was “inactive”.
In the case of `CCOP(=O)(OCC)[C@@H]1C[C@@H](CN2C(=O)c3cccc4cc([N+](=O)[O-])cc(c34)C2=O)ON1C` (relative stereo), the Activity was “inactive”.
In the case of `CCOP(=O)(OCC)[C@@H]1C[C@H](CN2C(=O)c3cccc4cc(N)cc(c34)C2=O)ON1C` (relative stereo), the Activity was “inactive”.

The compounds below were run on Respiratory syncytial virus (assay: Antiviral activity against Respiratory syncytial virus infected in human Hela cells assessed as reduction of virus-induced cytopathogenicity). Settings: not given.
Assay type: functional, organism-based
How it was run: as §2
In the case of `CCOP(=O)(OCC)[C@@H]1C[C@@H](CN2C(=O)c3cccc4cccc(c34)C2=O)ON1C` (relative stereo), the Activity was “inactive”.
For `CCOP(=O)(OCC)[C@@H]1C[C@@H](CN2C(=O)c3cccc4cc([N+](=O)[O-])cc(c34)C2=O)ON1C` (relative stereo), the Activity was “inactive”.
For `CCOP(=O)(OCC)[C@@H]1C[C@H](CN2C(=O)c3cccc4cc(N)cc(c34)C2=O)ON1C` (relative stereo), the Activity was “inactive”.
